Screening data deposited in PubChem by several laboratories.
PRMT1 FP inh: PRMT1 methyltransferase inhibitors, primary screen, biochemical, fluorescence polarization; Protein arginine N-methyltransferase 1 (Homo sapiens), Q99873; recombinant PRMT1, activity-based probe fluorescence polarization; inhibition, % at 2.79 µM; 1.3% of 370,000 active; AID 652257, 2013;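 active means inhibition above about 21% made by adding two undisclosed values, limit read from the data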
ATG4B inhibitor: ATG4B protease inhibitors, primary screen, biochemical, fluorescence, uHTS; Cysteine protease ATG4B (Homo sapiens), Q9Y4P1; ATG4B cleavage of LC3-PLA2, NBD-HPC fluorescence, 1 h; inhibition, % at 8.33 µM; 0.51% of 340,000 active; in the data active means inhibition above about 40%
SIAE primary: human SIAE inhibitors, primary screen, biochemical, fluorescence polarization, FP-Rh probe, 1536-well HTS; Sialate O-acetylesterase (Homo sapiens), Q9HAT2; SIAE FP-Rh probe binding; inhibition, % at 9.66 µM; 0.69% of 370,000 active; AID 1053197, 2014;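 active means inhibition above a cutoff: mean of compounds within the control limits plus 3 SD of those, cut at about 17% in these data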;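 further: 0% = plate median of compound wells and 100% = probe without SIAE protein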
Target sequence (Q9HAT2 whole entry, looked up): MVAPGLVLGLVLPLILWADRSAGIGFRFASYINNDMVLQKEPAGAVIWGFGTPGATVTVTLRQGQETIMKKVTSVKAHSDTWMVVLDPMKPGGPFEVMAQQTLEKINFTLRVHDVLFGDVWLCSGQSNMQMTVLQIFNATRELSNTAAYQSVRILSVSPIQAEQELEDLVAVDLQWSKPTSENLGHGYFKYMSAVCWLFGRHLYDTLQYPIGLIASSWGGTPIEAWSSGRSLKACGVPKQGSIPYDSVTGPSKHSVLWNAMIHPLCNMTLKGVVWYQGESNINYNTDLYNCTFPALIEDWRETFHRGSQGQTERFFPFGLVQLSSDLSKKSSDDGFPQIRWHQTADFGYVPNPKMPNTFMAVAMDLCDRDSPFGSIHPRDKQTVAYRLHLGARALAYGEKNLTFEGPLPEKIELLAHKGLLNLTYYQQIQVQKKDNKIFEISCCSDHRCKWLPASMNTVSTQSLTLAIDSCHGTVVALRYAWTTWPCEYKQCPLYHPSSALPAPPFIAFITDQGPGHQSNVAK
TCR CD3 inh: inhibitors of human TCR-CD3 interaction, primary screen, biochemical, fluorescence, TAMRA-labeled TCR probe | T-cell receptor (TCR) | inhibition, % at 9.4 µM | 0.37% of 360,000 active; in the data active means inhibition above about 19%;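 further: recombinant mutant TCR 2C K166C tagged with TAMRA read by polarization; 0% = receptor in buffer alone and 100% = receptor with positive control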
ABHD4 inh: ABHD4 inhibitors, primary screen, biochemical, fluorescence polarization, mouse. purified mABHD4, FP-Rh probe fluorescence polarization. inhibition, % at 8.92 µM. 0.54% of 370,000 active;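 active means inhibition exceeding the mean over every tested compound plus 3 SD, cut at about 30% in these data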;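 further: 0% = plate median of compound wells and 100% = S159A mutant with DMSO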
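Test system: mABHD4 protein; Read-out basis: % inhibition; Incubation: 45 min + 60 min at 25 °C; Repeats: single replicate; Technique: fluorescence polarization with parallel and perpendicular emission, 525/598 nm; Compound: 8.92 µM, single dose; Benchmarks: full inhibition S159A mutant plus DMSO, zero as sample-well median.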
HTRA1 inh: HTRA1 serine protease inhibitors, primary screen, biochemical, fluorescence polarization, HTS; inhibition, % at 5.96 µM; recombinant HTRA1, FP-rhodamine activity-based probe; 0.5% of 340,000 active; Q92743; in the data active means inhibition above about 36%;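 further: 0% = enzyme with DMSO and 100% = wells lacking enzyme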
PRMT1 inh conf: PRMT1 methyltransferase inhibitors, confirmation, biochemical, fluorescence polarization, triplicate | shares compounds with PRMT1 FP inh | recombinant His-PRMT1, activity-based probe fluorescence polarization | inhibition, % at 2.79 µM | 42% of 3,300 active | AID 687036, 2013;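 active means mean inhibition across replicates above the hit cutoff derived for the earlier primary screen, cut at about 22% in these data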
Active calls of the source: *; · = no result shown. An excerpt weighted towards active compounds, which were near 2.9% of everything screened.

SMILES | PRMT1 FP inh | ATG4B inhibitor | SIAE primary | TCR CD3 inh | ABHD4 inh | HTRA1 inh | PRMT1 inh conf
COc1ccc(NC(=O)N2CCC(N(C)CCC(C)C)CC2)cc1OC | -6 | · | 0 | · | 0 | · | ·
Cc1ccc(-n2nnnc2C(Cl)(Cl)c2nnnn2-c2ccc(C)cc2)cc1 | 48* | -44 | 5 | 7 | 0 | 8 | 90*
CN(C)S(=O)(=O)c1cccc(C(=O)N/N=C\c2ccccc2)c1 | 0 | · | 1 | · | 3 | · | ·
O=C(CSc1nnc(-c2ccccc2F)n1Cc1ccco1)Nc1ccccc1-c1ccccc1 | 16 | · | -3 | · | 4 | · | ·
O=C(CSC1CC(=O)N(CCc2ccccc2)C1=O)Nc1cccc(Cl)c1 (configuration not stated) | 54* | -19 | 8 | 10 | -27 | -12 | 54*
COc1cc(/C=C2\SC(=O)N(c3ccccc3Cl)C2=O)cc([N+](=O)[O-])c1O | 8 | 22 | -2 | -8 | 7 | 4 | ·
COc1cccc(Cn2cc(COC(=O)NCCc3c[nH]c4ccccc34)nn2)c1 | 1 | · | 0 | · | 4 | · | ·
CCOC(=O)c1sc(N)c(C(=O)Nc2ccccc2OC)c1C | 26* | -11 | 2 | -2 | 0 | -19 | 7
C[C@H](O)[C@@H]1CN2CCc3ccc(N4CCOCC4)cc3[C@@H]2C[C@@H]1N(C)C(=O)c1ccco1 | 7 | · | 0 | · | 2 | · | ·
Cn1cccc1C(=O)OCC(=O)NCc1ccc2c(c1)OCO2 | 126* | 0 | 8 | 26* | 10 | -6 | 3
CC1=NN(C(N)=S)C(=O)C1N=Nc1ccccc1C(=O)O (configuration not stated) | 2 | 3 | -3 | 9 | -4 | -1 | ·
CC(=O)NCCN=C(C)c1sc2ccccc2c1O | 25* | -2 | 3 | -1 | 2 | 4 | 21*
CC(C)c1ccc(NC(=S)N2CCN(Cc3ccccc3)CC2)cc1 | -2 | -8 | -1 | 8 | 0 | -4 | ·
CCCCN=C(N)NC(=O)OCc1ccccc1 | -3 | · | -2 | · | 0 | · | ·
Cc1cc(C(=O)COc2cccnc2[N+](=O)[O-])c(C)n1Cc1cccs1 | 29* | 0 | 6 | 1 | 28 | -3 | -1
O=C(Nc1ccc(C(F)(F)F)cc1)OC1CCC12CCCCC2 (configuration not stated) | 1 | · | 1 | · | -4 | · | ·
Cc1ccc(NC(=O)CN2C(=O)N/C(=C/c3ccc(C)o3)C2=O)cc1 | 76* | -2 | 14 | 2 | 10 | 7 | 16
Cc1ccc(CNC(=O)CSc2c3c(nc4ccc(Cl)cc24)CCCC3)o1 | 50* | 0 | -6 | -4 | 10 | -19 | 5
CC(=O)C1=C(C)Nc2cc(C(F)(F)F)ccc2S1 | 28* | 3 | -3 | 1 | 5 | -7 | 13
S=c1[nH]nc(-c2cc(-c3ccccc3)n[nH]2)n1/N=C/c1ccc(Br)s1 | 28* | -9 | -20 | -1 | -3 | -10 | 13
NC(=S)N/N=C/c1ccccc1 | 3 | 0 | 6 | 1 | 7 | 6 | ·
CCSc1nnc(N2C(=O)C(O)=C(C(=O)c3ccco3)C2c2cccc(OC)c2)s1 (configuration not stated) | 31* | -7 | -5 | -3 | -10 | -5 | 17
CCc1ccccc1N=C1S/C(=C/c2ccccc2OCC(=O)N2CCOCC2)C(=O)N1C | 1 | -13 | -1 | -7 | -10 | -35 | ·
Oc1ccc(Cl)cc1C=Nc1ccc2c3c(cccc13)CC2 | 39* | 0 | -1 | 15 | 20 | 21 | 13
CC(=O)Nc1ccc(NC(=O)CC2SC(=O)N(CC(=O)c3ccccc3)C2=O)cc1 (configuration not stated) | 29* | -7 | 0 | 6 | -1 | -1 | 20
SMILES | PRMT1 FP inh | ATG4B inhibitor | SIAE primary | TCR CD3 inh | ABHD4 inh | HTRA1 inh | PRMT1 inh conf
Cc1ccc(-n2c(SCC(=O)Nc3ccc(Oc4ccccc4)cc3)nnc2-c2cccc(C)c2)cc1 | 10 | · | 0 | · | 9 | · | ·
O=S(=O)(c1ccccc1F)N1CCN(Cc2cc3c(cc2O)OCO3)CC1 | 25* | -4 | 5 | 0 | 6 | 6 | 12
O=C(O)c1ccc(-n2cccc2/C=C2/NC(=O)N(c3cccc(Cl)c3)C2=O)cc1 | 29* | 5 | -2 | 12 | -5 | -22 | 5
Cc1ccc(Cl)c(OCC(=O)Nc2ccc(S(=O)(=O)NC3=NCCCCC3)cc2)c1 | -1 | -3 | -1 | 2 | -5 | -20 | ·
O=C(CSc1nnc(CNC(=O)c2ccco2)o1)Nc1nc2ccccc2s1 | 56* | -14 | -6 | -5 | 7 | -2 | 0
Cc1ccc(S(=O)(=O)N2CCOCC2)cc1NC(=O)c1cc(-c2ccccn2)nc2ccccc12 | -3 | -13 | -8 | -8 | -11 | -10 | ·
Cc1cccc(NC(=O)CN2C(=O)S/C(=C\c3ccc(-c4cccc(C(=O)O)c4C)o3)C2=O)c1 | 9 | 36 | -15 | -2 | 5 | · | ·
Cc1ccc(/C=C2\C(=O)Nc3ccccc32)o1 | 60* | -6 | -1 | -6 | 19 | 3 | 9
C/C(=N\Nc1nc2ccccc2[nH]1)c1ccc(C)o1 | 0 | -10 | 1 | 6 | 12 | 2 | ·
Cc1cc2c(cc1C)/C(=C\C(N)=O)NC(C)(C)C2 | 26* | -4 | 5 | -1 | -4 | -2 | 34*
Cc1nnc(SCC2=C(C(=O)O)N3C(=O)C(NC(=O)Cn4nc(C(F)F)cc4C)C3SC2)s1 (configuration not stated) | 25* | -3 | -183 | 8 | -2 | 1 | 29*
COc1ccc(CN2C(=O)c3cccnc3C2=O)cc1S(=O)(=O)NCc1ccc(C)o1 | 41* | -7 | 6 | -4 | 0 | -1 | -1
CSc1ccccc1OCc1cc(C(=O)N(C)Cc2ccc(C)o2)no1 | 25* | 33 | 5 | 1 | -15 | -23 | 28*
COC(=O)[C@H](C(C)C)N1CCc2nnn(Cc3ccccc3)c2-c2cc(F)ccc2S1(=O)=O | -5 | · | 0 | · | -3 | · | ·
Nc1[nH]c2cc(C(F)(F)F)ccc2c1C(=O)NC1CCCCC1 | -3 | · | 7 | · | 3 | · | ·
C=C(C)Cn1c(SCC(=O)N/N=C(\C)c2ccc([N+](=O)[O-])cc2)nnc1-c1ccc(Br)cc1 | -6 | · | -6 | · | -7 | · | ·
